# Laboratory results published in publication PMC7867784 (Translational Lung Cancer Research, 2021).
# Values joined by “and” are separate entries in the source; they are usually repeats but may differ in a detail not shown here. Identical values can stand only once. Like-named read-outs stand apart in the source and are kept apart here.
# How the values were obtained:
# [1] = ALL-RET pharmacokinetic analysis; type: in vivo, human; details: for free fraction of Cmin in a steady state: 450 mg BID; for AUC / Cmax / concentration at 10 h / Tmax: human, plasma, oral; for concentration at 10 h: Cmin (plasma concentration at 10 h after administration), mean ± SD [min–max]; for Tmax: median [min–max]
# RET-rearranged NSCLC [2] = test: ALL-RET phase 1/2 trial: antitumor efficacy; type: in vivo, human
# Summary of the method: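 Patients with RET-rearranged NSCLC confirmed by at least 2 of 3 methods (multiplex RT-PCR, break-apart FISH, targeted NGS), previously treated with ≥1 chemotherapy regimen, ECOG PS 0–2, with measurable lesions. The test compound was given BID in 21-day cycles until respite, dose reduction or discontinuation criteria were met. Response was assessed by RECIST v1.1 on central review. DCR was defined as CR+PR+SD lasting at least 8 weeks.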
# [3] = cited from earlier work; for Cmax: AF-002JG study; for AUC0-10: global study
# RET-rearranged NSCLC [4] = details: 600 mg BID, non-Japanese RET rearrangement NSCLC, out of 8 patients; cited from earlier work
# [5] = 450 mg, Day 15, 450 mg BID, N=5
# [6] = 600 mg, Day 15, 600 mg BID, N=3
# [7] = 450 mg BID, 25 RET-TKI-naïve patients
# [8] = 450 mg BID, RET-TKI-naïve (n=25)
# [9] = 450 mg BID, of 25 RET-TKI-naïve patients
smiles,measurement,setting,value
CCc1cc2c(cc1N1CCC(N3CCOCC3)CC1)C(C)(C)c1[nH]c3cc(C#N)ccc3c1C2=O [alectinib],free fraction of Cmin in a steady state,[1],< 4.8 ng/mL
same,free fraction of Cmin in a steady state,[1]; equivalent of ng/mL value,< 10 nM
same,AUC,[1]; 450 mg,4820 ng·h/mL
same,Cmax,[1]; 450 mg,576 ± 215 ng/mL
same,concentration at 10 h,"[1]; 450 mg, Day 1, 450 mg, N=6",118 ng/mL
same,concentration at 10 h,[1]; [5],483 ng/mL
same,Tmax,"[1]; 450 mg, Day 1, 450 mg, N=6",5.91 h
same,Tmax,[1]; [5],7.97 h
same,AUC,[1]; 600 mg,8600 ng·h/mL
same,Cmax,[1]; 600 mg,1050 ng/mL
same,concentration at 10 h,"[1]; 600 mg, Day 1, 600 mg, N=6",278 ng/mL
same,concentration at 10 h,[1]; [6],911 ng/mL
same,Tmax,"[1]; 600 mg, Day 1, 600 mg, N=6",7.01 h
same,Tmax,[1]; [6],5.77 h
same,patients who could continue treatment for more than 1 year,RET-rearranged NSCLC [2]; 450 mg BID,5
same,"DCR (disease control rate, at 8 weeks)",RET-rearranged NSCLC [2]; [7],52%
same,patients with disease stabilization for more than 1 year,RET-rearranged NSCLC [2]; [7],5
same,"patients with disease stabilization for more than 1 year, percent",RET-rearranged NSCLC [2]; [7],20%
same,ORR (objective/overall response rate),"RET-rearranged NSCLC [2]; 450 mg BID, 25 RET-TKI-naïve patients, central review",4%
same,median PFS,"RET-rearranged NSCLC [2]; 450 mg BID, 25 RET-TKI-naïve patients, 95% CI 2.0–5.4",3.4 months
same,median OS,"RET-rearranged NSCLC [2]; 450 mg BID, 25 RET-TKI-naïve patients, 95% CI 5.4–NE",19.0 months and 19 months
same,"Best overall response NE (not evaluated), %",RET-rearranged NSCLC [2]; [8],8%
same,"Best overall response PD, %",RET-rearranged NSCLC [2]; [8],40%
same,"Best overall response PR, %",RET-rearranged NSCLC [2]; [8],4%
same,"Best overall response SD, %",RET-rearranged NSCLC [2]; [8],48%
same,patients with disease control at 8 weeks,RET-rearranged NSCLC [2]; [9],13
same,patients with objective response,RET-rearranged NSCLC [2]; [9],1
same,treatment duration of the patient who showed PR,"RET-rearranged NSCLC [2]; one patient with KIF5B-RET, phase 2, 450 mg BID",~2 years
same,activity against RET-rearranged NSCLC (conclusion),"RET-rearranged NSCLC [2]; phase 1/2, Japanese patients",limited activity
same,Cmax,[3]; 460 mg BID,618 ± 165 ng/mL
same,AUC0-10,[3]; 460 mg BID,"4,980±1,340 ng·h/mL"
same,Cmax,[3]; 600 mg BID,676 ± 186 ng/mL
same,AUC0-10,[3]; 600 mg BID,"5,400±1,400 ng·h/mL"
same,patients with PR,RET-rearranged NSCLC [4],4
